In ChEMBL document CHEMBL4627411, “Novel Piperidinyl-Azetidines as Potent and Selective CCR4 Antagonists Elicit Antitumor Response as a Single Agent and in Combination with Checkpoint Inhibitors” (J Med Chem, 2020):

Legend:
[1] = target: T1, C-C chemokine receptor type 4 (Homo sapiens, UniProt P51679); assay: Antagonist activity at human CCR4 expressed in rat chem-5 cells assessed as inhibition of CCL22-induced calcium flux measured at 2.5 secs time interval for 45 secs by calcium 6 dye-based FLIPR assay; format: functional, cell-based
T1 sequence (P51679 whole entry): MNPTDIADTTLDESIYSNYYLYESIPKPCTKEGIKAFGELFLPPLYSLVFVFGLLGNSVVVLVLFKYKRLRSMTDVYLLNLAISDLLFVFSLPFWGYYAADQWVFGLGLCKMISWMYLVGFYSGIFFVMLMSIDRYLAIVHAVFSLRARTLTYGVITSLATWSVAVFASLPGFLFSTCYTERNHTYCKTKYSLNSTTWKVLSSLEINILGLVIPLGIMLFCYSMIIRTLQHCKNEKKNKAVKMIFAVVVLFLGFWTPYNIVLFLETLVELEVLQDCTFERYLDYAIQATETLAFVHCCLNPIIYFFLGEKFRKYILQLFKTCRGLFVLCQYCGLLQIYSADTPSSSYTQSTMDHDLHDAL
In short: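 Primary calcium flux assay for CCR4 antagonism, run in the absence of serum.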

[2] = Metabolic stability in human hepatocytes assessed as parent compound remaining at 1 uM after 60 mins by LC-MS/MS analysis; format: ADME, cell-based, Hepatocyte; conditions: read-out: Stability
In short: (§1)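 Hepatocytes (human or rat). Compound incubated for 60 min; value is % parent remaining.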

[3] = Metabolic stability in rat hepatocytes assessed as parent compound remaining at 1 uM after 60 mins by LC-MS/MS analysis; format: ADME, cell-based, Hepatocyte; conditions: read-out: Stability; in short: as §1
[4] = Oral bioavailability in rat at 2 mg/kg; format: ADME, organism-based; conditions: in vivo
In short: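 Rat in vivo PK. Oral dose of 2 mg/kg; %F derived.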

[5] = Clearance in rat at 0.5 mg/kg, iv; format: ADME, organism-based; conditions: in vivo
In short: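 Rat in vivo PK. Single IV dose of 0.5 mg/kg; clearance in mL/min/kg.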

Cytochrome P450 = assay: Induction of CYP450 (unknown origin); format: ADME, protein assay; conditions: human
Cytochrome P450 3A4 = Cytochrome P450 3A4 (Homo sapiens, UniProt P08684); assay: Inhibition of CYP3A4 in human liver microsomes using midazolam hydrochloride as substrate incubated for 20 mins in presence of NADPH by LC-MS/MS analysis; format: ADME
Cytochrome P450 2C19 = Cytochrome P450 2C19 (Homo sapiens, UniProt P33261); assay: Inhibition of CYP2C19 in human liver microsomes using S-mephenytoin as substrate incubated for 20 mins in presence of NADPH by LC-MS/MS analysis; format: ADME
Cytochrome P450 2C9 = Cytochrome P450 2C9 (Homo sapiens, UniProt P11712); assay: Inhibition of CYP2C9 in human liver microsomes using diclofenac sodium salt as substrate incubated for 20 mins in presence of NADPH by LC-MS/MS analysis; format: ADME
Cytochrome P450 2D6 = Cytochrome P450 2D6 (Homo sapiens, UniProt P10635); assay: Inhibition of CYP2D6 in human liver microsomes using bufuralol hydrochloride salt as substrate incubated for 20 mins in presence of NADPH by LC-MS/MS analysis; format: ADME
CYP3A4 = CYP3A4 (Homo sapiens, UniProt P08684); assay: Ratio of IC50 for time-dependent inhibition of CYP3A4 in human liver microsomes using midazolam hydrochloride as substrate in presence of NADPH to IC50 for time-dependent inhibition of CYP3A4 in human liver microsomes using midazolam hydrochloride as substrate absence of NADPH; conditions: probe midazolam hydrochloride, read-out: Ratio IC50
Cytochrome P450 1A2 = Cytochrome P450 1A2 (Homo sapiens, UniProt P05177); assay: Inhibition of CYP1A2 in human liver microsomes using phenacetin as substrate incubated for 20 mins in presence of NADPH by LC-MS/MS analysis; format: ADME
Cytochrome P450 1A2, sequence (P05177 whole entry): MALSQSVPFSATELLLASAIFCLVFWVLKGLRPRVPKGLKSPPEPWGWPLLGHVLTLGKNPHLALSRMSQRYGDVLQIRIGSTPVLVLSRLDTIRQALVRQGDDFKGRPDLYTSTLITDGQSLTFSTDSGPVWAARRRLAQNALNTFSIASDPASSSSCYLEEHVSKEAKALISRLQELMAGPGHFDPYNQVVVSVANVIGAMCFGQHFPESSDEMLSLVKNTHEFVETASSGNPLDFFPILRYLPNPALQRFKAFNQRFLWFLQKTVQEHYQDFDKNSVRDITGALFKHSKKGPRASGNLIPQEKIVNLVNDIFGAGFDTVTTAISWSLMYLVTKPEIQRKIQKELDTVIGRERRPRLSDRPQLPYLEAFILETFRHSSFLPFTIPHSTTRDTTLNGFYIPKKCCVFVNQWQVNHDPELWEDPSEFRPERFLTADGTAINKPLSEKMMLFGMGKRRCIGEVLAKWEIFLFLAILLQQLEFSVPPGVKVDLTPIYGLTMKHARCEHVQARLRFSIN

Cytochrome P450 3A4, sequence (P08684 whole entry): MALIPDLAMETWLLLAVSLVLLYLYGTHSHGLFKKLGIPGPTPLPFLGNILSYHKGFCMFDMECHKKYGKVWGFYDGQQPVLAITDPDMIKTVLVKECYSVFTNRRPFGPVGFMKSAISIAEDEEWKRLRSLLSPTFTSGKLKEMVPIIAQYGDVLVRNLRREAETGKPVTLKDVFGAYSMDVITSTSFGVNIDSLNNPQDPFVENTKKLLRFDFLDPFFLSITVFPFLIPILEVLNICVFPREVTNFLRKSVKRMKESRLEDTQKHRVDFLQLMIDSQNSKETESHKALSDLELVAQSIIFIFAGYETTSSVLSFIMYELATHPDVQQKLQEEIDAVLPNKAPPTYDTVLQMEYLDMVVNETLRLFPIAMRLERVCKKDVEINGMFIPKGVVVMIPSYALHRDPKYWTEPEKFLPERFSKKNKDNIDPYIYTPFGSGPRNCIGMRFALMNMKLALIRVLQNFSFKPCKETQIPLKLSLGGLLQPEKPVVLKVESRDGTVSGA
CYP3A4, sequence (P08684 whole entry): as above
Cytochrome P450 2C9, sequence (P11712 whole entry): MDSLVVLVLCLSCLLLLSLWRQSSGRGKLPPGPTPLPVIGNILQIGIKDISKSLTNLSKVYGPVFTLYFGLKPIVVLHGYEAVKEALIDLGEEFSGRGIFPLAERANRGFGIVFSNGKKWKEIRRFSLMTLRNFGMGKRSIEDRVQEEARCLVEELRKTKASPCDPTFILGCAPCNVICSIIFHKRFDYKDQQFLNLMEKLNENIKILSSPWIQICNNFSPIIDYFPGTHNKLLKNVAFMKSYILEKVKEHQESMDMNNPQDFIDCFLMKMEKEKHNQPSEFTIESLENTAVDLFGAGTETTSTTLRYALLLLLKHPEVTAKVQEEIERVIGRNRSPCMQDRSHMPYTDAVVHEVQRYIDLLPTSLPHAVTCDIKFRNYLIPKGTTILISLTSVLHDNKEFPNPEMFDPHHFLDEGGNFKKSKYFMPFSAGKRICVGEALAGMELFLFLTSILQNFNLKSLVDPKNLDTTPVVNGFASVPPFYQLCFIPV
Cytochrome P450 2D6, sequence (P10635 whole entry): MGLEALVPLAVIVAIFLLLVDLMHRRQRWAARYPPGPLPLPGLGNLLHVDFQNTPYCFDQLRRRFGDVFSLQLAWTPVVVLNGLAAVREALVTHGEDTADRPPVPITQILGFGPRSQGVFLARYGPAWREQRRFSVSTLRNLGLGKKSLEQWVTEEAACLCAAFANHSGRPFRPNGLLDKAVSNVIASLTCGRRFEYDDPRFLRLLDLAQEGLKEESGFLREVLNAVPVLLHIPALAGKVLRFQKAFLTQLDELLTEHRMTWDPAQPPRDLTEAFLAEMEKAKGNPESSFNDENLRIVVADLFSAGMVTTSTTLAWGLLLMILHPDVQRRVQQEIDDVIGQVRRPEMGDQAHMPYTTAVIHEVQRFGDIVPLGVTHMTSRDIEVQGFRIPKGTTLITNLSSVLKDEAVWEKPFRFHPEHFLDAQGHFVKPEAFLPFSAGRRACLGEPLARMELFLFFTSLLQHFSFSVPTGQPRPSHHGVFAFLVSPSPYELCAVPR
Cytochrome P450 2C19, sequence (P33261 whole entry): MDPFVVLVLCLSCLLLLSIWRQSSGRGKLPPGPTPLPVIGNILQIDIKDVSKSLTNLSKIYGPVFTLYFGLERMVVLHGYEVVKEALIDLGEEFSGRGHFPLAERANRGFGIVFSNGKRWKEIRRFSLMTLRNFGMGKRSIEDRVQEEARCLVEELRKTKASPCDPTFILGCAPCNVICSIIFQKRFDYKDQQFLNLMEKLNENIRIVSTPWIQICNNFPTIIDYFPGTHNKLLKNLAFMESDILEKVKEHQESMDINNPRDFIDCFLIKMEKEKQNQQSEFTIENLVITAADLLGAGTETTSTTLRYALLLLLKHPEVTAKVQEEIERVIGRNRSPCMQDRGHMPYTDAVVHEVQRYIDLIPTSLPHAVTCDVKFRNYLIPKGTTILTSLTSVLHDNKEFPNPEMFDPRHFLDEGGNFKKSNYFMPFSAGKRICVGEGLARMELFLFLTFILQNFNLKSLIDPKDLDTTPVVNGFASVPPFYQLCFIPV

| SMILES | IC50 [1] | further results |
| --- | --- | --- |
| C[C@H](c1ccc(Cl)cc1Cl)n1nc(C#N)c2ncc(N3CC([C@H]4CCCN(CC(=O)O)C4)C3)nc21 | 36 nM | – |
| Cc1nn([C@H](C)c2ccc(Cl)cc2Cl)c2nc(N3CC([C@H]4CCCN(CCCO)C4)C3)cnc12 | 37 nM | – |
| Cc1nn([C@H](C)c2ccc(Cl)cc2Cl)c2nc(N3CC([C@H]4CCCN(CCC(F)(F)F)C4)C3)cnc12 | 505 nM | – |
| Cc1nn([C@H](C)c2ccc(Cl)cc2Cl)c2nc(N3CC(C4CCCN(CCS(N)(=O)=O)C4)C3)cnc12 (stereo partly drawn) | 121 nM | – |
| Cc1nn([C@H](C)c2ccc(Cl)cc2Cl)c2nc(N3CC([C@H]4CCCN(CCCC(=O)O)C4)C3)cnc12 | 69 nM | – |
| Cc1nn([C@H](C)c2ccc(Cl)cc2Cl)c2nc(N3CC(CN(C)C)C3)cnc12 | 1370 nM | – |
| Cc1nn([C@H](C)c2ccc(Cl)cc2Cl)c2nc(N3CC([C@H]4CCCN(CCNS(C)(=O)=O)C4)C3)cnc12 | 29 nM | remaining at 1 h, 1 µM [2]: 85%; remaining at 1 h, 1 µM [3]: 53%; bioavailability [4]: 11%; clearance [5]: 41.6 mL/min/kg |
| Cc1nn([C@H](C)c2ccc(Cl)cc2Cl)c2nc(N3CC([C@H]4CCCN(CCO)C4)C3)cnc12 | 24 nM | remaining at 1 h, 1 µM [2]: 87%; Activity (Cytochrome P450): Not Active; IC50 (Cytochrome P450 3A4): > 40000 nM; IC50 (Cytochrome P450 2C19): > 40000 nM; IC50 (Cytochrome P450 2C9): > 40000 nM; IC50 (Cytochrome P450 2D6): > 40000 nM; remaining at 1 h, 1 µM [3]: 62%; bioavailability [4]: 61%; IC50 shift (CYP3A4): 2.6; IC50 (Cytochrome P450 1A2): > 40000 nM; clearance [5]: 32.3 mL/min/kg |
| C[C@H](c1ccc(Cl)cc1Cl)n1nc(C(=O)O)c2ncc(N3CC([C@H]4CCCN(CCO)C4)C3)nc21 | > 5000 nM | – |
| C[C@H](c1ccc(Cl)cc1Cl)n1nc(C#N)c2ncc(N3CC([C@H]4CCCN(CCC(F)(F)F)C4)C3)nc21 | 370 nM | – |
| Cc1nn([C@H](C)c2ccc(Cl)cc2Cl)c2nc(N3CC([C@H]4CCCN(CCS(N)(=O)=O)C4)C3)cnc12 | 84 nM | – |
| Cc1nn([C@H](C)c2ccc(Cl)cc2Cl)c2nc(N3CC([C@@H]4CCCN(CCS(N)(=O)=O)C4)C3)cnc12 | 455 nM | – |
| C[C@H](c1ccc(Cl)cc1Cl)n1nc(C#N)c2ncc(N3CC([C@H]4CCCN(Cc5cnc[nH]5)C4)C3)nc21 | 21 nM | – |
| Cc1nn([C@H](C)c2ccc(Cl)cc2Cl)c2nc(N3CC([C@H]4CCCN(CCC(N)=O)C4)C3)cnc12 | 42 nM | – |
| Cc1nn([C@H](C)c2ccc(Cl)cc2Cl)c2nc(N3CC([C@H]4CCCN(CCCS(C)(=O)=O)C4)C3)cnc12 | 22 nM | – |
| CNC(=O)c1nn([C@H](C)c2ccc(Cl)cc2Cl)c2nc(N3CC([C@H]4CCCN(CCO)C4)C3)cnc12 | 25 nM | – |
| C[C@H](c1ccc(Cl)cc1Cl)n1nc(C(=O)N(C)C)c2ncc(N3CC([C@H]4CCCN(CCO)C4)C3)nc21 | 9 nM | – |
| COC(=O)NCCN1CCC[C@H](C2CN(c3cnc4c(C)nn([C@H](C)c5ccc(Cl)cc5Cl)c4n3)C2)C1 | 23 nM | – |
| C[C@H](c1ccc(Cl)cc1Cl)n1nc(C#N)c2ncc(N3CC([C@H]4CCCN(CC#N)C4)C3)nc21 | 1470 nM | – |
| C[C@H](c1ccc(Cl)cc1Cl)n1nc(C#N)c2ncc(N3CC([C@H]4CCCN(CCC#N)C4)C3)nc21 | 28 nM | – |
| C[C@H](c1ccc(Cl)cc1Cl)n1nc(C#N)c2ncc(N3CC([C@H]4CCCN(CCC(=O)O)C4)C3)nc21 | 47 nM | – |
| C[C@H](c1ccc(Cl)cc1Cl)n1nc(C(N)=O)c2ncc(N3CC([C@H]4CCCN(CCO)C4)C3)nc21 | 8 nM | remaining at 1 h, 1 µM [2]: 95%; remaining at 1 h, 1 µM [3]: 95%; bioavailability [4]: 0%; clearance [5]: 191 mL/min/kg |
| CCOC(=O)CN1CCCC(C2CN(c3cnc4c(C)nn([C@H](C)c5ccc(Cl)cc5Cl)c4n3)C2)C1 (stereo partly drawn) | 596 nM | – |
| Cc1nn([C@H](C)c2ccc(Cl)cc2Cl)c2nc(N3CC([C@H]4CCCN(CCNC(=O)C(C)C)C4)C3)cnc12 | 18 nM | – |
| Cc1nn([C@H](C)c2ccc(Cl)cc2Cl)c2nc(N3CC([C@H]4CCCN(CCC(=O)O)C4)C3)cnc12 | 91 nM | – |
| CCN1CCC(C2CN(c3cnc4c(C)nn([C@H](C)c5ccc(Cl)cc5Cl)c4n3)C2)CC1 | > 5000 nM | – |
| Cc1nn([C@H](C)c2ccc(Cl)cc2Cl)c2nc(N3CC([C@H]4CCCN(CCNS(=O)(=O)C(C)C)C4)C3)cnc12 | 31 nM | – |
| CC(=O)NCCN1CCC[C@H](C2CN(c3cnc4c(C)nn([C@H](C)c5ccc(Cl)cc5Cl)c4n3)C2)C1 | 6 nM | remaining at 1 h, 1 µM [2]: 94%; remaining at 1 h, 1 µM [3]: 68%; bioavailability [4]: 13%; clearance [5]: 11 mL/min/kg |
| Cc1nn([C@H](C)c2ccc(Cl)cc2Cl)c2nc(N3CC(N4CCCCC4)C3)cnc12 | > 5000 nM | – |
| Cc1nn([C@H](C)c2ccc(Cl)cc2Cl)c2nc(N3CC([C@H]4CCCN(CCS(C)(=O)=O)C4)C3)cnc12 | 77 nM | – |
